Series [1] addresses T1, Peroxisome proliferator-activated receptor alpha (Homo sapiens, UniProt Q07869).
T1 sequence (Q07869 whole entry): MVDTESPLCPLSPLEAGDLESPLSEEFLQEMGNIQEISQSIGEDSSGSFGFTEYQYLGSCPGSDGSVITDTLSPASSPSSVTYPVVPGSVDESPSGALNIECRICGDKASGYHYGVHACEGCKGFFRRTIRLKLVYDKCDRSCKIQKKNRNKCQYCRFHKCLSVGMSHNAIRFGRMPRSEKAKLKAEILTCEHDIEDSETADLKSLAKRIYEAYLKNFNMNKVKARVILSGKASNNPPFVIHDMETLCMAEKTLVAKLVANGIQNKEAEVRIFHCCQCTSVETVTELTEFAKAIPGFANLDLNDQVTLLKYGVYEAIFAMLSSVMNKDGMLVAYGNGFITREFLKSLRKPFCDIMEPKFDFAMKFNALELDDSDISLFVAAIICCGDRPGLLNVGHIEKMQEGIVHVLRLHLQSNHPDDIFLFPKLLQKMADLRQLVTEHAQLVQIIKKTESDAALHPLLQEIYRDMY
Nature of the series: Transactivation of human PPARalpha expressed in human HepG2 cells co-transfected with PPRE3-TK-Luc by luciferase reporter gene assay. It counts as cell-based.

Series [2] concerns Rattus norvegicus. Nature of the series: Toxicity in male Wistar rat assessed as SGOT level at 30 mg/kg, po measured after 28 days (reference value: 135.14 +/- 6.89 U/L). It counts as organism-based. The arrangement: dose 30 mg/kg, route oral. Particulars: in vivo, 672 h.
Series [3] concerns Mus musculus. The experiment in a line: Hypolipidemic activity in db/db mouse assessed as reduction in triglyceride level at 0.1 mg/kg, po. The arrangement: scale not given: the % may be the effect or the level left. It counts as functional.
The test system of series [4] is Rattus norvegicus. The experiment in a line: Toxicity in male Wistar rat assessed as testes to body weight ratio at 3 mg/kg, po measured after 28 days (reference value: 1.075 +/-1 0.106). It counts as organism-based, Testis. The arrangement: dose 3 mg/kg, route oral. Particulars: in vivo, 672 h.
The test system of series [5] is Rattus norvegicus. Nature of the series: Toxicity in male Wistar rat assessed as testes to body weight ratio at 30 mg/kg, po measured after 28 days (reference value: 1.075 +/- 0.106). It counts as organism-based, Testis. The arrangement: dose 30 mg/kg, route oral. The conditions noted are these: in vivo, 672 h.
Series [6] has as its system Rattus norvegicus. Nature of the series: Toxicity in female Wistar rat assessed as heart to body weight ratio at 3 mg/kg, po measured after 28 days (reference value: 0.403 +/- 0.010). It counts as organism-based. The arrangement: dose 3 mg/kg, route oral. Particulars: in vivo, 672 h.
Series [7] relates to Rattus norvegicus. The experiment in a line: Toxicity in female Wistar rat assessed as thymus to body weight ratio at 3 mg/kg, po measured after 28 days (reference value: 0.094 +/-0.01). It counts as organism-based. The arrangement: dose 3 mg/kg, route oral. The conditions noted are these: in vivo, 672 h.
Series [8] concerns Mus musculus. Nature of the series: Hypolipidemic activity in db/db mouse assessed as reduction in triglyceride level at 0.3 mg/kg, po. It counts as functional. The arrangement: scale not given: the % may be the effect or the level left.
In series [9] the test system is Rattus norvegicus. Nature of the series: Toxicity in male Wistar rat assessed as liver to body weight ratio at 30 mg/kg, po measured after 28 days (reference value: 3.257 +/- 0.067). Particulars: in vivo, 672 h. It counts as organism-based. The arrangement: dose 30 mg/kg, route oral.
The test system of series [10] is Rattus norvegicus. The experiment in a line: Toxicity in male Wistar rat assessed as SGPT level at 30 mg/kg, po measured after 28 days (reference value: 34.24 +/- 2.13 U/L). The arrangement: dose 30 mg/kg, route oral. The conditions noted are these: in vivo, 672 h. It counts as organism-based.
Series [11] deals with T2, Peroxisome proliferator-activated receptor alpha (Homo sapiens) (UniProt Q07869).
T2 sequence (whole entry): T1 sequence (Q07869 whole entry)
The experiment in a line: Transactivation of human PPARalpha expressed in human HepG2 cells co-transfected with PPRE3-TK-Luc by luciferase reporter gene assay relative to WY14643. It counts as cell-based. In outline:
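Same HepG2 hPPARα or hPPARγ / PPRE3-TK-luc luciferase transactivation assay. Efficacy expressed as percent of maximal response, normalized to 100% for the reference agonist: WY-14643 for α, rosiglitazone for γ.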

For series [12], the system named is Rattus norvegicus. Nature of the series: Toxicity in male Wistar rat assessed as kidney to body weight ratio at 3 mg/kg, po measured after 28 days (reference value: 0.745 +/- 0.012). It counts as organism-based. The arrangement: dose 3 mg/kg, route oral. Particulars: in vivo, 672 h.
Series [13] deals with Rattus norvegicus. Nature of the series: Toxicity in female Wistar rat assessed as SGOT level at 30 mg/kg, po measured after 28 days (reference value: 155.70 +/- 6.56 U/L). The conditions noted are these: in vivo, 672 h. It counts as organism-based. The arrangement: dose 30 mg/kg, route oral.

What is called EC50 is the midpoint of the concentration-response curve. Take `CCO[C@@H](Cc1ccc(OCCc2nc(-c3ccc(C)s3)oc2C)cc1)C(=O)O`: the response in series [1] was half-maximal at 0.31 pM (EC50). Moreover, the Activity in the series with Rattus norvegicus [2] worked out at 245.24 U/L; in the series on Mus musculus [3] it was 49.4%; in the series with Mus musculus [8], 51.8%; in the series on Rattus norvegicus [10], 33.03 U/L; with Rattus norvegicus [13], 224 U/L. In addition, the Ratio came out at 1.152 in the series on Rattus norvegicus [4]; 1.356 with Rattus norvegicus [5]; 0.46 in the series on Rattus norvegicus [6]; 0.101 in the series with Rattus norvegicus [7]; 8.099 in the series on Rattus norvegicus [9]; 0.807 in the series on Rattus norvegicus [12]. Moreover, in [11], the Emax is 116%.

The values are drawn from ChEMBL document CHEMBL1811848 (Bioorg Med Chem Lett, 2011).
